# In paper PMC7482441 (Pharmacological Research, 2020):
# Assays:
# [1] = test system: ambulant boys with DMD; experiment: Phase Ib safety assessments; type: in vivo, human
# In short: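 Open-label study in boys aged 6–14 with genetically confirmed DMD, walking ≥75 m and on stable corticosteroids ≥6 months. Dosing was oral, 50–300 mg TID for 4 weeks, in 4 ascending cohorts. Assessments at screening, weeks 1, 2 and 4, and 1–2 weeks post-treatment: physical exam, AEs, supine/standing blood pressure and heart rate, respiratory rate. Also 12-lead ECG with QT, read locally and centrally, plus blood/urine haematology and biochemistry.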
# [2] = test system: mdx mice; details: short and long term studies in mdx mice; cited from earlier work
# [3] = test system: CK T (Creatine Kinase total); experiment: Circulating biomarker, baseline vs 4-week treatment; type: in vivo, human; details: 20 DMD patients, Electrophoresis, p-value 0.0007, FDR 0.24
# [4] = test system: UMX 101 hamsters; details: lifelong preventive treatment; cited from earlier work
# [5] = test system: MCP1; experiment: Circulating biomarker, baseline vs 4-week treatment; type: in vivo, human; details: 20 DMD patients, OLink, p-value 0.0016, FDR 0.39
# [6] = test system: animal models; details: cited from earlier work
# [7] = test system: TNFα; experiment: Circulating biomarker, baseline vs 4-week treatment; type: in vivo, human; details: 20 DMD patients, Luminex, p-value 0.0009, FDR 0.24
# [8] = test system: Golden Retriever muscular dystrophy (GRMD) dogs; details: treatment in a preventing setting; cited from earlier work
# [9] = Cohort 2 N = 5, 300 to 450 mg daily oral, 4 weeks
# [10] = Cohort 3 N = 5, 450 to 600 mg daily oral, 4 weeks
# [11] = Cohort 4 N = 5, 600 to 900 mg daily oral, 4 weeks
compound,measurement,setting,value
[H]/N=C(\N)NC(=O)c1cc(S(C)(=O)=O)c(S(C)(=O)=O)cc1C [Rimeporide],Oropharyngeal pain: patients (events),[1]; [9],0
same,Presyncope: patients (events),[1]; [9],0
same,Pyrexia: patients (events),[1]; [9],0
same,"Respiratory, thoracic and mediastinal disorders: patients (events)",[1]; [9],1 (1 event)
same,Tympanic membrane perforation: patients (events),[1]; [9],0
same,Vascular disorders: patients (events),[1]; [9],0
same,Vomiting: patients (events),[1]; [9],0
same,Abdominal pain upper: patients (events),[1]; [10],1 (2 events)
same,Any treatment-emergent adverse event: patients (events),[1]; [10],5 (15 events)
same,Chills: patients (events),[1]; [10],0
same,Cough: patients (events),[1]; [10],1 (1 event)
same,Diarrhoea: patients (events),[1]; [10],3 (4 events)
same,Dizziness: patients (events),[1]; [10],1 (1 event)
same,Ear and labyrinth disorders: patients (events),[1]; [10],0
same,Fall: patients (events),[1]; [10],0
same,Flushing: patients (events),[1]; [10],1 (1 event)
same,Gastrointestinal disorders: patients (events),[1]; [10],4 (8 events)
same,General disorders and administration site conditions: patients (events),[1]; [10],0
same,Headache: patients (events),[1]; [10],2 (2 events)
same,Infections and infestations: patients (events),[1]; [10],2 (2 events)
same,"Injury, poisoning and procedural complications: patients (events)",[1]; [10],0
same,Mouth ulceration: patients (events),[1]; [10],0
same,Nasopharyngitis: patients (events),[1]; [10],2 (2 events)
same,Nervous system disorders: patients (events),[1]; [10],3 (3 events)
same,Oropharyngeal pain: patients (events),[1]; [10],0
same,Presyncope: patients (events),[1]; [10],0
same,Pyrexia: patients (events),[1]; [10],0
same,"Respiratory, thoracic and mediastinal disorders: patients (events)",[1]; [10],1 (1 event)
same,Tympanic membrane perforation: patients (events),[1]; [10],0
same,Vascular disorders: patients (events),[1]; [10],1 (1 event)
same,Vomiting: patients (events),[1]; [10],2 (2 events)
same,Abdominal pain upper: patients (events),[1]; [11],1 (1 event)
same,Any treatment-emergent adverse event: patients (events),[1]; [11],4 (13 events)
same,Chills: patients (events),[1]; [11],0
same,Cough: patients (events),[1]; [11],1 (1 event)
same,Diarrhoea: patients (events),[1]; [11],0
same,Dizziness: patients (events),[1]; [11],0
same,Ear and labyrinth disorders: patients (events),[1]; [11],1 (1 event)
same,Flushing: patients (events),[1]; [11],1 (2 events)
same,Gastrointestinal disorders: patients (events),[1]; [11],1 (1 event)
same,General disorders and administration site conditions: patients (events),[1]; [11],1 (1 event)
same,Headache: patients (events),[1]; [11],2 (3 events)
same,Infections and infestations: patients (events),[1]; [11],1 (1 event)
same,Mouth ulceration: patients (events),[1]; [11],0
same,Nasopharyngitis: patients (events),[1]; [11],1 (1 event)
same,Nervous system disorders: patients (events),[1]; [11],3 (4 events)
same,Oropharyngeal pain: patients (events),[1]; [11],1 (1 event)
same,Presyncope: patients (events),[1]; [11],1 (1 event)
same,Pyrexia: patients (events),[1]; [11],1 (1 event)
same,"Respiratory, thoracic and mediastinal disorders: patients (events)",[1]; [11],2 (2 events)
same,Tympanic membrane perforation: patients (events),[1]; [11],1 (1 event)
same,Vascular disorders: patients (events),[1]; [11],1 (2 events)
same,Vomiting: patients (events),[1]; [11],0
same,gastrin levels,[1]; after a four-week treatment,No modifications of gastrin levels
same,TEAEs of mild intensity,[1]; all cohorts,Thirty-five
same,TEAEs reported as severe,[1]; all cohorts,2
same,SAE related to study medication,"[1]; all doses, 4 weeks, 20 DMD boys",No SAE related to study medication was reported
same,blood pressure and heart rate,"[1]; standing and supine, 4-week treatment",devoid of any blood pressure or heart rate lowering effects
same,"treatment emergent adverse events (TEAEs), total events",[1]; twelve patients of 20,37
same,effects in skeletal and cardiac muscles,[2],potent anti-inflammatory and anti-fibrotic effects
same,"CK T: Term (TRT, linear mixed effect model, Day 28 vs Day 0)",[3],−0.3851
same,mortality,[4],dramatic reduction in mortality
same,"MCP1: Term (TRT, linear mixed effect model, Day 28 vs Day 0)",[5],−0.5675
same,exposure/concentration range with an efficacious response,[6],500 to 2500 ng/mL
same,"TNFα: Term (TRT, linear mixed effect model, Day 28 vs Day 0)",[7],−0.1726
same,cardioprotection,[8],confirmed the cardioprotective role
